Sequences and labels used below:
B1: tRNA (parent)
chain: GUUCCGUUGGCGUAAUGGUAACGCGUCUCCCUCCUAAGGAGAAGACUGCGGGUUCGAGUCCCGUACGGAACG

This sample holds only a part of the variants without activity. Bounds are passed on as bounds.

Variants of B1 are the subject of the data set. In words: yeast fitness relative to wild type (ratio to wild type); higher = fitter; tRNA-Arg(CCU), competitive growth, 37 C, YPD. A digest of the protocol: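 Changes in genotype frequencies gave Darwinian fitness relative to wild type. Frequencies were read by 100-nucleotide paired-end sequencing of gene amplicons before and after pooled Saccharomyces cerevisiae strains, carrying tRNA-Arg(CCU) gene variants at the native locus, were competed in YPD at 37°C for 24 hours in six replicates. A genotype was kept only with ≥ 100 starting reads, and estimates < 0.5 were set to 0.5.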
C5G U26A A69C: the yeast fitness worked out at 0.634.
In the case of C5G U64A it was 0.784; in that of C5U C11A U26A C29U C30A C31U C60U C61U, at most 0.5; in that of C5U C11A A43U C66U, 0.621.
In the case of C5U A14U C31G G63A it was 0.575.
C5G U26G G38C G51C: the yeast fitness is at most 0.5.
Consider C5U C11A C31U C34U, for which the yeast fitness was at most 0.5.
With C5G U13G A20U A37G the figure was 0.514; with C5U C11G C22G C46G, at most 0.5; with C5U A45C A70U, 0.813.
On to C5U A45C A70G, for which the yeast fitness is 0.76.
With C5G U7A C11U C31A A45C the figure was at most 0.5; with C5U A15G A20G C27G C33U G63A, at most 0.5; with C5U A40U A42C A65U, at most 0.5.
With C5U A20U C49G A69C the figure was at most 0.5; with C5G G68U, 0.678.
In the case of C5G U13A C22G C29G A40U it was 0.556; in that of C5U A42U C49G C60A, 0.575.
As for C5U A14C A21C, the yeast fitness was 0.552.
With C5U A14C C61U the figure was 0.562; with C5U C11G A15U U32A U35G, 0.562.
With C5G U35C C66U the figure was 0.546.
For C5G U7A A14U, the yeast fitness was 0.624.
With C5U A15G C60A A70C the figure was at most 0.5; with C5G G51A G68A, at most 0.5.
With C5G U13A C22G C29G A40U U54C the figure was at most 0.5.
As for C5U A14C C29U C46A, the yeast fitness was at most 0.5.
Take C5G U7G A20G: the yeast fitness was at most 0.5.
With C5U A57G G63A the figure was 0.63; with C5G U8C A15G C29A G39A, at most 0.5; with C5U A20G C22G C29A A45U, 0.563.
In the case of C5U A20U C30U it was at most 0.5; in that of C5U A14U C46U G52C A69U, at most 0.5.
In the case of C5U A15G A42G G58C G68A, the yeast fitness is at most 0.5.
In the case of C5U A14C G63A it was at most 0.5; in that of C5G U16C C24U, at most 0.5.
In the case of C5U A37G G56C it was 0.533; in that of C5U A15G U19A A21U C34U, at most 0.5.
Turning to C5G U26C G51C A57U, the yeast fitness is at most 0.5.
With C5G U7C G52A the figure was at most 0.5; with C5U A20U C30G C66U, at most 0.5; with C5G G50A A65G, 0.587.
With C5G U13G A14U G48C the figure was at most 0.5; with C5G U13G C22G C29G A40U U54C C61G, 0.567.
In the case of C5G U7G A14C U19A G58C it was 0.584; in that of C5U A21G C27U G41A, at most 0.5; in that of C5U A15G G58C G68A, 0.51.
In the case of C5U A57U C61U, the yeast fitness came out at 0.59.
On to C5U A36U A70U, for which the yeast fitness stood at 0.628.
With C5G U19G C22U A43C G51A the figure was at most 0.5; with C5U A15G C22U A37U A65C, at most 0.5.
In the case of C5U A20C C34A U64C it was at most 0.5; in that of C5G G51C A65C, at most 0.5.
With C5G U8A G41C U47A the figure was 0.605.
On to C5G U7G C33G A70U, for which the yeast fitness was at most 0.5.
In the case of C5U A37C C60U G67A it was 0.558; in that of C5G U28A G67C, 0.634; in that of C5G U35C C49U C61G, at most 0.5.
In the case of C5U A20C A40C C61U G68C it was at most 0.5.
With C5U A20C A21U U53C U64A the figure was at most 0.5; with C5U A42C A69C, 0.803; with C5G U13C G58C, 0.74.
In the case of C5U A37G A40C U47A, the yeast fitness is at most 0.5.
In the case of C5U A15G A42C C49A it was at most 0.5.
With C5U A21G G44C A57U C62U the figure was at most 0.5; with C5U C11G G51A, at most 0.5.
With C5U A20U G56C A65G A70U the figure was at most 0.5; with C5U A14G C29U A37U, at most 0.5; with C5U A40G C49U C62U A65G, at most 0.5.
Regarding C5U A15U G17A C46G G63C C66A, the yeast fitness was at most 0.5.
With C5U A14C G41C the figure was 0.613; with C5U A37G U59G G68C, at most 0.5.
With C5G U26C A43G U47C U64A the figure was at most 0.5; with C5U A15U A20C C55A, at most 0.5; with C5G U19C A57U, 0.533.
With C5U A45C G63C the figure was at most 0.5; with C5G U26C A43G U47C, at most 0.5; with C5U C11A C24G C27G A36U G38C C60A C66A, at most 0.5.
Take C5G U26A A36C C61G A69G: the yeast fitness is at most 0.5.
With C5U A14G C24U U28C the figure was at most 0.5; with C5U A15G U16A A20G U28A C30A C33A A36U, at most 0.5; with C5G U32G, 0.776.
C5G U32A: the yeast fitness was found to be 0.678.
In the case of C5G U16A C31G C66G it was at most 0.5; in that of C5U A14C A45C A65C, 0.561; in that of C5G U7C C34A, at most 0.5.
In the case of C5U A42G A45U C60G it was at most 0.5; in that of C5G G52C C66U, at most 0.5.
With C5U A14U C29U C46G the figure was at most 0.5.
Turning to C5U A20C C29A C49G A57G, the yeast fitness is at most 0.5.
With C5U A21G C27U G41A G63U the figure was at most 0.5.
In the case of C5U A15C A21G C27U C46U it was at most 0.5; in that of C5G U13A C22G U59A, at most 0.5; in that of C5U A40C A42G, 0.558.
With C5U A14U G41C the figure was at most 0.5; with C5U A21U U53A A57U C60A G68C, at most 0.5.
Turning to C5U A37G A43C G63C, the yeast fitness is at most 0.5.
Regarding C5U A15U U16A C29U C55U, the yeast fitness was at most 0.5.
In the case of C5U A15U C30G C33G A40G A43U it was at most 0.5; in that of C5U C11A A14G A42G C49U U64A, at most 0.5; in that of C5U A21U C31G A37C C66U, 0.51.
In the case of C5U A21U U28C C30G A70U it was at most 0.5; in that of C5U A40C A65U, 0.643.
With C5U A14C C55A the figure was at most 0.5.
As to C5G U26C C30U C49U, the yeast fitness was at most 0.5.
With C5U A45G A69G the figure was 0.909; with C5G G44C C55A, at most 0.5; with C5G U26A C46U, 0.96.
In the case of C5U A36U C49G it was at most 0.5.
Turning to C5U A14U A21G A65C, the yeast fitness is at most 0.5.
With C5U A15G C66U the figure was 0.632; with C5G U16A C33A A43C, at most 0.5; with C5U A43C, 0.813.
With C5U A21C C31U the figure was 0.695; with C5G U16A C33A A43C G50A A57U C60G, 0.523.
With C5U A65G A69G A70U, the yeast fitness was at most 0.5.
In the case of C5U A21U A40U it was 0.57.
In the case of C5G U7A A20C G68C it was at most 0.5; in that of C5U A20C A70U, 0.732.
In the case of C5G G48A C49U it was 0.933; in that of C5G U28C, 0.737; in that of C5G U28A, 0.669.
As for C5U A57U G63A, the yeast fitness was at most 0.5.
In the case of C5G U28G C31U G51A U54A U59A it was 0.522.
For C5U A42G G56C, the yeast fitness is at most 0.5.
Take C5G U16C A20G: the yeast fitness was at most 0.5.
C5U A45C C49U G56A: the yeast fitness was determined as 0.616.
In the case of C5G G51C C61G C66U it was at most 0.5; in that of C5U C11G A14G C29G, at most 0.5; in that of C5U A21G A42U G58A, 1.02.
In the case of C5G U7G U32C it was 0.604; in that of C5U A20C G67A, 1.01; in that of C5G U26C A70G, 0.632.
With C5G U7G C33A A65C the figure was at most 0.5.
Take C5U C11G C24U A42C A65C A70U: the yeast fitness was at most 0.5.
With C5U A20U C61U C62U the figure was at most 0.5; with C5U A21U C31U G52A A69G, at most 0.5; with C5U C11A G50C C66U, at most 0.5.
With C5U A45G C61G C66U A69U the figure was at most 0.5; with C5U A14U C30U G39C, at most 0.5; with C5G U28C C31G C62U, at most 0.5.
In the case of C5G G50C it was 0.701.
In the case of C5G G50A, the yeast fitness stood at 0.835.
With C5U A20C A36G G52C the figure was 0.567; with C5U C11G G48C C66U, at most 0.5; with C5G U47A G68A, at most 0.5.
With C5G U16A G39A the figure was at most 0.5.
With C5U A45U C62G A65G the figure was 0.698.
Take C5G U7C A20U A43G: the yeast fitness is at most 0.5.
In the case of C5U A14G C24U A40U C55G it was at most 0.5; in that of C5U A14G U26C C30U A42C C61G, at most 0.5; in that of C5U A20C C29U C34A C46A G50A A57U, at most 0.5.
With C5G U59G C66U, the yeast fitness is at most 0.5.
For the variant C5U C11A A21G A40U, the yeast fitness was determined as 0.68.
With C5U A20C A36G the figure was 0.632; with C5G U7C G56A A57U C62G, at most 0.5; with C5U C11A A21C C27G, 0.564.
In the case of C5U A15U U54A C55U C66A, the yeast fitness was at most 0.5.
As for C5U A45C G56C, the yeast fitness was found to be 0.572.
In the case of C5U C11A C24G C27G A36U G38C C60G C66A it was 0.522; in that of C5G U19G, 0.916.
In the case of C5G U26C A42G A57G C61U it was at most 0.5; in that of C5G U16A A69U, at most 0.5; in that of C5U C11G A15U G56C C61G, at most 0.5.
With C5U A21U C62U A70C the figure was at most 0.5.
As to C5U A20U A36G, the yeast fitness was 0.674.
In the case of C5U A15U G39A U53A G68C it was at most 0.5.
